Out of some 360,000 compounds screened, about 950 (0.26%) were called active. This is one part of a sample in which actives are shown more often than they occur.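 Rule for the calls: active = inhibition above a per-plate limit, mean inhibition of low control wells plus 3 SD (cut at about 25% in these data); inactive = the rest.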

The target in this assay is ADP-ribosylation factor GTPase-activating protein 1 (Rattus norvegicus) (UniProt Q62848). Nature of the assay: inhibitors of rat ARFGAP1 GAP activity, primary screen, biochemical, fluorescence polarization, GDP tracer (AID 651572).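 Note: 0% = DMSO wells with enzyme and 100% = wells lacking Arfgap1.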 As to conditions: Arfgap1-stimulated ARF1 GTP hydrolysis, GDP FP detection; at 16.5 µM; hits give high values. In short, it runs like this: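 System: truncated rat Arfgap1 GAP domain / Medium: HEPES-based buffer, pH 7.5 / Also added: N-terminally truncated human ARF1-GTP substrate / Incubation: enzyme reaction 120 min at 25 °C after 20 min preincubation / Measured by: FP of antibody-bound GDP Alexa 633 tracer, ex 620/em 688 nm / Replicates: singlicate, each compound tested once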
Sequence of ADP-ribosylation factor GTPase-activating protein 1 (Rattus norvegicus) (Q62848 1-136 limits assumed): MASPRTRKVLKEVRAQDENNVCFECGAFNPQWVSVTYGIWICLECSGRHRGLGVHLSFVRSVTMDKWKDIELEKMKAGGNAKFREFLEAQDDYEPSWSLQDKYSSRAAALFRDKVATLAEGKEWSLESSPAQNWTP
(In general: Polarisation of emitted light reports the rotation of a fluorescent probe.)
What is called inhibition is the change of the read-out against control, counted positive when it falls. As for `COC(=O)C1=C(C)N(Cc2ccc(C(F)(F)F)cc2)C(=NCc2ccccc2)NC1c1ccccc1C(F)(F)F` (stereo not given), the inhibition is 9.08% (inactive).
With `CCc1cccc(NC(=O)C2CCCN(S(=O)(=O)c3ccc4[nH]c(=O)ccc4c3)C2)c1` (stereo not given), the inhibition was -1.05% (inactive).
In the case of `Cc1ccc(-n2ncc3c(=O)n(-c4ccc(C)c(C)c4)c(-c4ccco4)nc32)cc1` it was -1.3% (inactive); in that of `O=C(NC1CCCCC1)c1ccc(CNc2c(N3CCOCC3)c(=O)c2=O)cc1`, 26.4% (active); in that of `CC1CCN(C(=O)c2ncn3c2C(=O)N[C@@H](C)C3)CC1`, 5.31% (inactive).
The result for `O=C(O)c1ccc(S(=O)(=O)N2CCOCC2)o1` reads -3.82% (inactive); that for `COC(=O)[C@H](CC(C)C)NS(=O)(=O)c1c(F)cccc1F`, 4.12% (inactive).
For `Nc1[nH]c(C(=O)c2ccccc2)c(-c2ccc(Cl)cc2Cl)c1C(=O)c1ccccc1`, the inhibition was -3.18% (inactive).
In the case of `CN1C(=O)C(Br)(Br)CC1c1cccnc1` (stereo not given) it was 15.5% (inactive); in that of `CN1C(=O)C2CC(O)C(SC3CC4C(=O)N(C)C(=O)C4CC3O)CC2C1=O` (stereo not given), -0.39% (inactive).
`COc1ccc(S(=O)(=O)Nc2ccc3c(c2)C(=O)N([C@H](C)CO)C[C@H](C)[C@@H](CN(C)C)OCCCC[C@H](C)O3)cc1`: the inhibition was 1.2% (inactive).
In the case of `C#CCNC(=O)C1=C[C@@H](c2ccccc2)[C@H](CCCO)[C@@H](OCC)O1` it was 0.84% (inactive); in that of `COc1ccc(NC(=O)N(C)C[C@@H]2OCCCC[C@@H](C)Oc3ccc(NC(=O)NC4CCCCC4)cc3C(=O)N([C@H](C)CO)C[C@@H]2C)cc1`, -0.56% (inactive).
In the case of `COc1cc(C2C(C(=O)c3ccco3)=C(O)C(=O)N2c2cc(C)on2)ccc1OCc1ccccc1` (stereo not given), the inhibition is -0.46% (inactive).
For `COc1ccccc1OCC(=O)OCc1cc(-c2ccco2)on1`, the inhibition was -14.7% (inactive).
As for `COc1ccc(C(CNC(=O)c2cccc(NS(=O)(=O)c3ccc(C)c(F)c3)c2)N2CCCC2)cc1` (stereo not given), the inhibition was 16.5% (inactive).
As to `CCCc1nc2oc3c(OCC)ncnc3c2c2c1COC(C)(C)C2`, the inhibition was 16.9% (inactive).
The result for `CC(=O)C1=C(C)N(Cc2ccc(Cl)cc2)C(=S)NC1c1ccc(F)cc1` (stereo not given) reads -8.75% (inactive).
In the case of `COC(=O)c1c(-c2ccc(OC)cc2)c2c(c3c4ccccc4n(S(=O)(=O)c4ccc(C)cc4)c13)C(=O)N(C)C2` it was 2.2% (inactive); in that of `COC(=O)[C@]12C[C@H](CC(=O)NCc3ccc(OC)c(OC)c3)C(=O)N(Cc3ccccc3)C1=C[C@H](C(C)C)O[C@@H]2C1CC1`, 1.55% (inactive); in that of `COCCNc1cc(-c2ccccc2)nc2cc(-c3cccc(F)c3)nn12`, 26.4% (active).
The result for `COc1ccc(CNC(=O)C(C)NCc2ccccc2Cl)cc1` (stereo not given) reads -1.63% (inactive).
`COc1ccc(CNC(=O)C(Cc2ccccc2)n2cccc2)cc1` (stereo not given): the inhibition was 33.6% (active).
On to `CCOC(=O)c1ccc(Nc2cc3ccccc3c(=O)[nH]2)cc1`, for which the inhibition was 25.9% (active).
In the case of `CC(C)CNc1cccc2c1S(=O)(=O)N[C@H](C)CO2`, the inhibition was 1.59% (inactive).
The result for `Cc1cccc(OCC(O)CN2CCN(S(=O)(=O)c3ccc(C)cc3C)CC2)c1` (stereo not given) reads 10.2% (inactive); that for `O=C(C(=O)N1CCC(CNS(=O)(=O)Cc2ccccc2)CC1)c1cc2ccccc2o1`, 10.3% (inactive).
As for `COc1ccc(NC(=O)c2ccccc2CC[N+](=O)[O-])cc1`, the inhibition was -2.01% (inactive).
In the case of `C=CC[C@]12C[C@@]3(O[C@H](c4ccc(C(F)(F)F)cc4)N=C3C[C@H](c3ccc(OC)cc3)[C@H]1C)N(C1CCN(Cc3ccccc3)CC1)C2=O` it was 4.67% (inactive); in that of `Cc1ccc2nc(-c3ccc(CN4CCC(n5cc(-c6ccccc6)[nH]c5=O)CC4)cc3)c(-c3ccccc3)nc2c1`, 8.03% (inactive).
The result for `CC(C)CCSc1ncnc2c1oc1nc3c(cc12)COC(C)(C)C3` reads 28.1% (active); that for `Nc1ccn([C@@H]2O[C@H](C(=O)N[C@H]3CCCCNC3=O)[C@@H](O)[C@H]2O)c(=O)n1`, -7.26% (inactive); that for `COc1ccc(CCNC(=O)CCC(=O)NC2CCCCC2)cc1OC`, 9.15% (inactive).
For `COC(=O)C1=C(C)N(Cc2ccccc2C(F)(F)F)C(=NCc2ccc(OC)cc2)NC1c1cccc(C(F)(F)F)c1` (stereo not given), the inhibition is 10.9% (inactive).
Turning to `C=CCN1C(=O)N(Cc2ccccc2)c2ccccc2S1(=O)=O`, the inhibition was -1.51% (inactive).
The result for `COc1ccccc1OCc1nnc(SCC(N)=O)n1-c1ccccc1` reads 3.32% (inactive); that for `CCn1c(SCc2cc(=O)n3ccsc3n2)nc2ccccc21`, 26.2% (active).
In the case of `C[C@@H]1CN([C@H](C)CO)C(=O)CCCn2cc(nn2)CO[C@H]1CN(C)C(=O)Nc1ccc(N2CCCCC2)cc1` it was -7.3% (inactive); in that of `CCOC(=O)c1ccc(NC(=O)c2c(N)n(C)c(=O)[nH]c2=O)cc1`, 11% (inactive).
Regarding `OC(COc1cccc(OCC(O)CN2CCCC2)c1)CN1CCCC1` (stereo not given), the inhibition was 28.2% (active).
In the case of `COC(=O)[C@]12C[C@H](CC(=O)NCCC(C)C)C(=O)N(CCc3ccc(OC)c(OC)c3)C1=C[C@H](C(C)(C)C)O[C@@H]2C`, the inhibition was 6.73% (inactive).
In the case of `COc1cccc(CNc2ncc(-c3ccccc3)n2C)c1` it was -4.8% (inactive).
The result for `COc1cccc(-c2cc(CNC(=O)[C@@H](Cc3ccccc3)NC(=O)[C@H]3O[C@@H](n4cnc(C(N)=O)n4)[C@H](O)[C@@H]3O)no2)c1` reads -9.08% (inactive).
With `COc1ccc(/C=C2\SC(=S)N(CCCC(=O)NC3CCCC3)C2=O)cc1OC`, the inhibition is 25.1% (active).
For `CCOc1ccc(C(=O)Nc2cccc(SC)c2)cc1`, the inhibition was 2.92% (inactive).
Regarding `Cn1c(=O)[nH]c(=O)c2c1nc(N1CCN(C(c3ccccc3)c3ccccc3)CC1)n2CCO`, the inhibition was -3.12% (inactive).
Consider `Oc1cccc2ccc(/C=C/c3ccc(Br)s3)nc12`, for which the inhibition was 9.22% (inactive).
Regarding `CCCCCCCCN1C(=O)[C@@H](CC(=O)NCCCC)C[C@@]2(C(=O)OC)C1=C[C@H](C(C)(C)C)O[C@@H]2C`, the inhibition was 3.82% (inactive).
The result for `COc1ccc(-c2cc3nc(NCCOc4ccccc4)ccn3n2)cc1` reads 22.7% (inactive).
`Cc1cc(N2CCN(C(=O)OC(C)(C)C)C[C@H]2C)ccc1N1CCN(Cc2ccccc2)[C@H](C)C1`: the inhibition was 1.76% (inactive).
In the case of `COC(=O)C1=C(C)N(Cc2cccc(C(F)(F)F)c2)C(=NCc2ccccc2)NC1c1ccccc1C(F)(F)F` (stereo not given) it was 18.8% (inactive); in that of `COC(=O)c1cc2c(c3c4ccccc4n(S(=O)(=O)c4cccc(C)c4)c13)C(=O)N(Cc1ccccc1)C2`, 46.8% (active).
`NC(c1csc(NC(=O)Nc2cccc(C(F)(F)F)c2)n1)C1CCCCC1` (stereo not given): the inhibition was 10.7% (inactive).
For the molecule `CC1CCN(S(=O)(=O)c2ccc3[nH]c(=O)ccc3c2)CC1`, the inhibition is -6.93% (inactive).
With `Cc1cc(Br)cn2c(Cc3ccccc3C(F)(F)F)c(-c3ccc(C#N)cc3)nc12`, the inhibition was -8.18% (inactive).
In the case of `COc1cccc(CC(=O)N2CCN(C(=O)C(=O)c3cccc(C(F)(F)F)c3)CC2)c1` it was -7.68% (inactive); in that of `CCN1C(=O)N[C@@H]2C[C@H](C(=O)N3CCCC3)[C@H](C)[C@H](c3ccccc3)C[C@@H]21`, -0.64% (inactive); in that of `Nc1nc2c(ncn2[C@@H]2O[C@H](C(=O)N[C@@H](Cc3ccccc3)C(=O)NCc3ccccc3)[C@@H](O)[C@H]2O)c(=O)[nH]1`, -1.71% (inactive).
The result for `Clc1cccc2c1C1CC2CCN1Cc1ccccc1` (stereo not given) reads 1.92% (inactive); that for `CN(C)CCNC(=O)c1ccc(-c2cn3c(-c4ccc(Oc5ccccc5)cc4)cnc3cn2)cc1`, 40.4% (active).
The result for `Cc1cc(S(=O)(=O)N2CCOCC2)ccc1OCC(=O)Nc1cccc(C(F)(F)F)c1` reads 2.22% (inactive); that for `CCn1c(SCC(=O)N2CCCC2=O)nc2ccccc21`, -1.54% (inactive).
In the case of `Cc1[nH]nc2c1C(c1ccc(Br)cc1)NC2=O` (stereo not given), the inhibition is 2.74% (inactive).
The result for `COC(=O)c1cc2c(c3c4cc(F)ccc4n(S(=O)(=O)c4ccccc4)c13)C(=O)N(Cc1ccccc1OC)C2` reads -6.31% (inactive).
For `CN1CCCCC(NC(=O)C(C)(C)C)C1=O` (stereo not given), the inhibition is -2.4% (inactive).
In the case of `C[C@H]1[C@H](c2ccccc2)Oc2cc(Br)ccc2S(=O)(=O)N1Cc1cccc(F)c1` it was -1.97% (inactive); in that of `CCC(=C/c1sc2ccc3ccccc3c2[n+]1C)/C=C1\Sc2ccc3ccccc3c2N1C`, 39.3% (active).
As for `Nc1ncnc2c1ncn2[C@@H]1O[C@H](C(=O)N[C@@H](CCc2ccccc2)C(=O)NCC(=O)N2CCOCC2)[C@@H](O)[C@H]1O`, the inhibition was -17.3% (inactive).
As for `Cc1ccc(-n2ncc3c2ncn2nc(-c4ccco4)nc32)c(C)c1`, the inhibition was 44.3% (active).
The result for `O=C(NCc1ccccc1)[C@H]1CCCN1C(=O)[C@H]1CCCN1C(=O)N1CCOCC1` reads -1.77% (inactive).
In the case of `O=C(/C=C/c1cn(-c2ccccc2)nc1-c1ccc2c(c1)OCCO2)NCCCN1CCOCC1`, the inhibition is 25.8% (active).
The result for `O=C(NCc1ccccc1)[C@H]1CCCN1C(=O)[C@H]1CCCN1C(=O)c1cc(F)cc(F)c1` reads -2.81% (inactive); that for `O=C(O)CSCc1ccc(C(=O)O)o1`, 25.2% (active); that for `COCc1[nH]nc2c1C(c1ccccc1)N(c1ccccc1)C2=O` (stereo not given), 8.17% (inactive).
Consider `CC[C@H](NC(=O)[C@H](Cc1ccccc1)NC(=O)[C@H]1O[C@@H](n2cnc3c(=O)[nH]c(N)nc32)[C@H](O)[C@@H]1O)c1ccccc1`, for which the inhibition was 10% (inactive).
For the molecule `CC[C@H](C)[C@H]1CNC(=O)C(=O)N1CC1CCN(CCc2ccc(OC)c(OC)c2)CC1`, the inhibition is 4.8% (inactive).
The result for `COC(=O)N1Cc2ccnnc2CC1c1ccccc1Br` (stereo not given) reads 0.38% (inactive); that for `COc1cccc(CNc2nc(C(F)(F)F)nc3ccccc23)c1`, 27.8% (active).
The result for `COc1ccc(Cl)cc1NC(=O)CN1CCN(C(=O)N2CCOCC2)CC1` reads 15% (inactive); that for `O=C(O)CCn1c(SCc2cc(=O)n3ccccc3n2)nc2ccsc2c1=O`, 9.88% (inactive).
Regarding `COC(=O)C(C(=O)OC)c1ccccc1NS(=O)(=O)c1cccc2ccccc12`, the inhibition is -11.2% (inactive).
The result for `CCCCCCCCN1C(=O)[C@@H](CC(=O)N2CCN(C(=O)OCC)CC2)C[C@@]2(C(=O)OC)C1=C[C@H](C1CCCC1)O[C@@H]2C` reads -12.9% (inactive).
The result for `COC(=O)[C@]1(Cc2ccccc2)NC=C(C(=O)c2ccccc2)[C@@H]1c1cccc(OC)c1` reads 1.68% (inactive).
With `Nc1ncnc2c1ncn2C1OC(CO)CC1O` (stereo not given), the inhibition is 3.3% (inactive).
For `CC(=O)c1ccc(S(=O)(=O)NCC2CCN(C(=O)C(=O)c3cccs3)CC2)cc1`, the inhibition was 0.05% (inactive).

The values are drawn from PubChem BioAssay AID651572 (The Scripps Research Institute Molecular Screening Center, 2012).
